Experiments:
Type in all cases: functional
MCF7 = assay: Cytotoxicity against human MCF7 cells after 48 hrs by sulforhodamine B assay; settings: MCF7, 48 h
Procedure, shortened: (§1)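 NCI 60-panel screen. Cells were grown in RPMI 1640 with 5% FBS and L-glutamine and plated at 5000–40,000 cells/well according to doubling time. They were preincubated 24 h at 37 °C, 5% CO2, then exposed 48 h to five 10-fold dilutions. Adherent cells were fixed with cold TCA, final 10%; suspension cells were fixed after settling. Cells were stained with 0.4% SRB and read at 515 nm. Tz/C/Ti growth curves gave GI50, TGI and LC50.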

KM12 = assay: Growth inhibition of human KM12 cells at 10 uM after 48 hrs by sulforhodamine B assay; settings: KM12, 48 h, read-out: GI
Procedure, shortened: (§2)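 NCI one-dose primary screen at 10 (printed mM) across the 60-line panel. Cells in RPMI 1640 with 5% FBS and 2 mM L-glutamine, plated at 5000–40,000 cells/well and incubated 24 h before dosing. Exposure 48 h at 37 °C, 5% CO2. Adherent cells were fixed with cold TCA, suspension cells fixed after settling. SRB stain, absorbance 515 nm. Reported as percent growth of treated cells relative to control.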

SK-MEL-2 = assay: Growth inhibition of human SK-MEL-2 cells at 10 uM after 48 hrs by sulforhodamine B assay; settings: SK-MEL-2, 48 h, read-out: GI; procedure, shortened: as §2
MDA-MB-435 = assay: Cytotoxicity against human MDA-MB-435 cells after 48 hrs by sulforhodamine B assay; settings: MDA-MB-435, 48 h; procedure, shortened: as §1
[1] = Cytotoxicity against human Hs 578T cells after 48 hrs by sulforhodamine B assay; procedure, shortened: as §1
A498 = assay: Growth inhibition of human A498 cells at 10 uM after 48 hrs by sulforhodamine B assay; settings: A498, 48 h, read-out: GI; procedure, shortened: as §2
SK-OV-3 = assay: Cytotoxicity against human SKOV3 cells after 48 hrs by sulforhodamine B assay; settings: SK-OV-3, 48 h; procedure, shortened: as §1
OVCAR-8 = assay: Cytotoxicity against human OVCAR8 cells after 48 hrs by sulforhodamine B assay; settings: OVCAR-8, 48 h; procedure, shortened: as §1
OVCAR-3 = assay: Cytotoxicity against human OVCAR3 cells after 48 hrs by sulforhodamine B assay; settings: OVCAR-3, 48 h; procedure, shortened: as §1
CAKI-1 = assay: Cytotoxicity against human Caki1 cells after 48 hrs by sulforhodamine B assay; settings: CAKI-1, 48 h; procedure, shortened: as §1
SNB-75 = assay: Cytotoxicity against human SNB75 cells after 48 hrs by sulforhodamine B assay; settings: SNB-75, 48 h; procedure, shortened: as §1
TK-10 [2] = assay: Growth inhibition of human TK10 cells at 10 uM after 48 hrs by sulforhodamine B assay; settings: TK-10, 48 h, read-out: GI
Procedure, shortened: (§3)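 NCI-60 single-dose screen. Cells grown in RPMI 1640 with 5% FBS and L-glutamine, plated at 5000–40,000 cells/well by doubling time, and preincubated 24 h at 37 °C, 5% CO2. Compound stocks in DMSO, added at one concentration, then incubated 48 h. Adherent cells fixed with cold TCA (10% final), stained with 0.4% SRB, dye solubilized in 10 mM Tris base, A515 read. Reported as percent growth relative to untreated control.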

COLO 205 = assay: Growth inhibition of human COLO205 cells at 10 uM after 48 hrs by sulforhodamine B assay; settings: COLO 205, 48 h, read-out: GI; procedure, shortened: as §2
SK-MEL-5 = assay: Cytotoxicity against human SK-MEL-5 cells after 48 hrs by sulforhodamine B assay; settings: SK-MEL-5, 48 h; procedure, shortened: as §1
M14 = assay: Cytotoxicity against human M14 cells after 48 hrs by sulforhodamine B assay; settings: M14, 48 h; procedure, shortened: as §1
NCI-H226 = assay: Cytotoxicity against human NCI-H226 cells after 48 hrs by sulforhodamine B assay; settings: NCI-H226, 48 h; procedure, shortened: as §1
UO-31 [3] = assay: Cytotoxicity against human UO31 cells after 48 hrs by sulforhodamine B assay; settings: UO-31, 48 h
Procedure, shortened: (§4)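 NCI 60 panel five-dose screen. Cells in RPMI 1640 with 5% FBS and 2 mM L-glutamine, plated at 5000–40,000 cells/well and preincubated 24 h. Compounds were tested at five 10-fold concentrations (0.01–100) for 48 h at 37 °C, 5% CO2. Cells were fixed with TCA and stained with SRB, absorbance 515 nm. GI50, TGI and LC50 were taken from % growth curves against time-zero and control.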

HCC 2998 = assay: Growth inhibition of human HCC2998 cells at 10 uM after 48 hrs by sulforhodamine B assay; settings: HCC 2998, 48 h, read-out: GI; procedure, shortened: as §2
UO-31 [4] = assay: Growth inhibition of human UO31 cells at 10 uM after 48 hrs by sulforhodamine B assay; settings: UO-31, 48 h, read-out: GI; procedure, shortened: as §3
UACC-257 = assay: Cytotoxicity against human UACC257 cells after 48 hrs by sulforhodamine B assay; settings: UACC-257, 48 h; procedure, shortened: as §4
SF-268 = assay: Cytotoxicity against human SF268 cells after 48 hrs by sulforhodamine B assay; settings: SF-268, 48 h; procedure, shortened: as §1
HT-29 = assay: Cytotoxicity against human HT-29 cells after 48 hrs by sulforhodamine B assay; settings: HT-29, 48 h; procedure, shortened: as §1
RXF 393 = assay: Growth inhibition of human RXF393 cells at 10 uM after 48 hrs by sulforhodamine B assay; settings: RXF 393, 48 h, read-out: GI; procedure, shortened: as §2
BT-549 = assay: Cytotoxicity against human BT549 cells after 48 hrs by sulforhodamine B assay; settings: BT-549, 48 h; procedure, shortened: as §1
IGROV-1 = assay: Cytotoxicity against human IGROV1 cells after 48 hrs by sulforhodamine B assay; settings: IGROV-1, 48 h; procedure, shortened: as §1
TK-10 [5] = assay: Cytotoxicity against human TK10 cells after 48 hrs by sulforhodamine B assay; settings: TK-10, 48 h; procedure, shortened: as §4
[6] = read-out: LC50 (the source's name)

## O=C(CCc1nnc(-c2ccc(Cl)cc2Cl)o1)c1nc2ccccc2[nH]1
MCF7
  GI50: 4.57 µM
  TGI: 100 µM
MCF7; [6]
  CC50: 100 µM
KM12
  inhibition of growth at 10 µM: 71.3%
SK-MEL-2
  inhibition of growth at 10 µM: 40.6%
MDA-MB-435
  GI50: 2 µM
  TGI: 4.77 µM
MDA-MB-435; [6]
  CC50: 100 µM
[1]
  GI50: 9.71 µM
  TGI: 93.9 µM
[1]; [6]
  CC50: 100 µM
A498
  inhibition of growth at 10 µM: 41.6%
SK-OV-3
  GI50: 4.6 µM
  TGI: 30.5 µM
SK-OV-3; [6]
  CC50: 100 µM
OVCAR-8
  GI50: 9.26 µM
  TGI: 100 µM
OVCAR-8; [6]
  CC50: 100 µM
OVCAR-3
  GI50: 5.63 µM
  TGI: 24.8 µM
OVCAR-3; [6]
  CC50: 90.7 µM
CAKI-1
  GI50: 3.49 µM
  TGI: 41.1 µM
CAKI-1; [6]
  CC50: 100 µM
SNB-75
  GI50: 18.7 µM
SNB-75; [6]
  CC50: 100 µM
TK-10 [2]
  inhibition of growth at 10 µM: 36%
COLO 205
  inhibition of growth at 10 µM: 37.4%
SK-MEL-5
  GI50: 2.88 µM
  TGI: 14.9 µM
SK-MEL-5; [6]
  CC50: 64.6 µM
M14
  GI50: 5.86 µM
  TGI: 31.5 µM
M14; [6]
  CC50: 100 µM
NCI-H226
  GI50: 6.66 µM
  TGI: 31.2 µM
NCI-H226; [6]
  CC50: 100 µM
UO-31 [3]
  GI50: 6.71 µM
  TGI: 32.9 µM
UO-31 [3]; [6]
  CC50: 100 µM
HCC 2998
  inhibition of growth at 10 µM: 34.1%
UO-31 [4]
  inhibition of growth at 10 µM: 48%
UACC-257
  GI50: 13.7 µM
  TGI: 44.4 µM
UACC-257; [6]
  CC50: 100 µM
SF-268
  GI50: 7.3 µM
  TGI: 46.6 µM
SF-268; [6]
  CC50: 100 µM
HT-29
  GI50: 3.77 µM
  TGI: 55.1 µM
HT-29; [6]
  CC50: 100 µM
RXF 393
  inhibition of growth at 10 µM: 18.4%
BT-549
  GI50: 7.54 µM
  TGI: 92.5 µM
BT-549; [6]
  CC50: 100 µM
IGROV-1
  GI50: 5.26 µM
  TGI: 39.1 µM
IGROV-1; [6]
  CC50: 100 µM
TK-10 [5]
  GI50: 16.4 µM
  TGI: 100 µM
TK-10 [5]; [6]
  CC50: 100 µM

Source: ChEMBL document CHEMBL2040797, “Synthesis of benzimidazoles bearing oxadiazole nucleus as anticancer agents” (2012)
